This note sets out measurements from ChEMBL document CHEMBL1123251, “N-(cyanomethyl)- and N-(2-methoxy-1-cyanoethyl)anthracyclines and related carboxyl derivatives” (J Med Chem, 1986).

Data set [1] can be described thus: Compound was evaluated for the change in Tm of isolated helical DNA in solution. The data set is classed as ADME. The procedure, abridged: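 Thermal denaturation of calf thymus DNA (5.2×10⁻⁵ M, P) with drug at 5.2×10⁻⁶ M in 0.01 M phosphate buffer pH 7, 10⁻⁵ M EDTA, 5% Me2SO. ΔTm = Tm(DNA–drug complex) − Tm(DNA).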
The test system of data set [2] is L1210. Description: Compound was evaluated for the 50% inhibition of the incorporation of [3H]uridine in the RNA (inhibition of synthesis in leukemia L1210 cells). Particulars: Mus musculus, read-out: ED50 (the source's name).
The nature of data set [3]: Percent recovery of compound at pH 7. It is filed as ADME. A digest of the protocol: (§1)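 Drug stock in CH₃CN or EtOH was diluted 1:1 with citrate buffer (pH 4) or phosphate buffer (pH 7) and held at 23 °C for 22 h. Remaining drug was measured by reversed-phase C18 (5 μm) HPLC, eluting with 0.1 N NaH₂PO₄–CH₃CN (70:30 or 66:34, depending on compound). Result is reported as % recovery.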

The nature of data set [4]: Percent recovery of compound at pH 4. The data set is classed as ADME. The procedure, abridged:
as §1

Data set [5] can be described thus: Percent recovery of compound at pH 2. It is filed as ADME. The procedure, abridged: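 Drug stocks in CH3CN or EtOH were diluted 1:1 with phosphate buffer (pH 7), citrate buffer (pH 4) or 0.1 N HCl–KCl (pH 2). Solutions were held at 23 °C for 22 h, then aliquots were analysed by reversed-phase C18 HPLC eluted with 0.1 N NaH2PO4–CH3CN. Percent of drug recovered was reported.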

Data set [6] deals with L1210. In words: Compound was evaluated for the 50% inhibition of the incorporation of [3H]- thymidine in the DNA (inhibition of synthesis in leukemia L1210 cells). The data set is classed as functional. To be noted: Mus musculus, read-out: ED50 (the source's name).
The subject of data set [7] is P388/ADR. In words: Compound was evaluated for the growth inhibition of P388/ADR cells. It is filed as functional, cell-based. Particulars: Mus musculus. A digest of the protocol:
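P388/ADR, a P388 subline selected for anthracycline resistance, grown in culture and exposed to drug for 48 h. IC50 (μM) was taken for growth inhibition. Resistance index = IC50 in P388/ADR ÷ IC50 in parent P388/S cells.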

In data set [8] the test system is P388. In words: Compound was evaluated for the antitumor efficacy at optimal dose 0.012 mg/kg against leukemia P388 in mice on day 1,. The data set is classed as functional, Mus musculus.
For data set [9], the system named is P388/S. Description: (§2) Compound was evaluated for the growth inhibition of P388/s cells. The data set is classed as functional, cell-based. To be noted: Mus musculus. A digest of the protocol:
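Growth inhibition of P388/S cells (the standard screening P388 line) in culture after 48-h drug exposure; IC50 reported in μM.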

Data set [10] deals with P388. In words: Compound was evaluated for the antitumor efficacy at optimal dose 7.5 mg/kg against leukemia P388 in mice on day 1,. The data set is classed as functional, Mus musculus.
Data set [11] concerns P388. Description: Compound was evaluated for the antitumor efficacy at optimal dose 8.0 mg/kg against leukemia P388 in mice on day q4d 5, 9, 13.,. It is filed as functional, Mus musculus.
Data set [12] deals with P388/S. The description is as §2. It is filed as functional, cell-based. Particulars: Mus musculus. The procedure, abridged:
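Cultured P388 cells were exposed to drug for 48 h and the IC50 for growth inhibition determined.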
The source holds these as a separate data set.

The nature of data set [13]: Partition coefficient in octanol-phosphate buffer at pH 7.4.
Data set [14] concerns P388. In words: Compound was evaluated for the antitumor efficacy at optimal dose 3.1 mg/kg against leukemia P388 in mice on day 1,. It is filed as functional, Mus musculus.

Broadly, the IC50 is the concentration that inhibits the measured activity by half. As a reminder, the T/C is the result in the treated group divided by that in the control group, in per cent. In general, logD refers to lipophilicity at a set pH, counting ionised and neutral species. Low values mean lower lipophilicity, high ones higher lipophilicity.

For the compound `COc1cccc2c1C(=O)c1c(O)c3c(c(O)c1C2=O)C[C@@](O)(C(=O)CO)C[C@@H]3OC1CC(N2CCOCC2C#N)C(O)C(C)O1` (stereo not given in full), the “Change in Tm” value in data set [1] was found to be 8.7. Besides, the EC50 in [2] is 0.53 nM; in data set [6], 3 nM. Also, the results for the Recovery in data set [3], in [4] and in data set [5] were 74%, 54% and 10%, respectively. The same compound showed a half-inhibitory concentration (IC50) in [7] of 0.3 nM. Further, the T/C in [8] is 262%.

For the compound `COc1cccc2c1C(=O)c1c(O)c3c(c(O)c1C2=O)C[C@@](O)(C(=O)CO)C[C@@H]3O[C@H]1C[C@H](N)[C@H](O)[C@H](C)O1` [DOXORUBICIN], the “Change in Tm” value in data set [1] is recorded as 12.8. Also, the EC50 in data set [2] came to 580 nM; in [6] it was 1600 nM. Further, the IC50 is 68 nM in [9] and 8200 nM in [7]. The figures for the T/C in data set [10] and in data set [11] were 252% and 160%, respectively.

Consider `CCOC(=O)CN(CC#N)C1CC(O[C@H]2C[C@](O)(C(C)=O)Cc3c(O)c4c(c(O)c32)C(=O)c2c(OC)cccc2C4=O)OC(C)C1O` (stereo not given in full), for which the EC50 in data set [2] was determined as 3500 nM; in data set [6], 7000 nM.

Take `CCOC(=O)CNC1CC(O[C@H]2C[C@](O)(C(C)=O)Cc3c(O)c4c(c(O)c32)C(=O)c2c(OC)cccc2C4=O)OC(C)C1O` (stereo not given in full): in data set [1], the “Change in Tm” value came to 0. Moreover, the EC50 in [2] came out at 11000 nM; in data set [6], 13000 nM.

Turning to `COCC(C#N)NC1CC(O[C@H]2C[C@](O)(C(=O)CO)Cc3c(O)c4c(c(O)c32)C(=O)c2c(OC)cccc2C4=O)OC(C)C1O` (stereo not given in full), the “Change in Tm” value in data set [1] stood at 12.5. Moreover, the figures for the EC50 in data set [2] and in [6] were 400 nM and 800 nM, respectively. Further, the midpoint of inhibition in data set [12], the IC50, lay at 37 nM. Also, the Recovery in [3] was determined as 28%; in [4], 29%; in data set [5] it was 58%. In addition, the logD in data set [13] was 0.92.

As for `COc1cccc2c1C(=O)c1c(O)c3c(c(O)c1C2=O)C[C@@](O)(C(C)=O)C[C@@H]3OC1CC(NCC#N)C(O)C(C)O1` (stereo not given in full), the “Change in Tm” value in data set [1] is given as 11.7. Further, the EC50 was determined as 820 nM in data set [2] and 1800 nM in [6]. The same compound showed a logD in data set [13] of 2.28.

Take `COc1cccc2c1C(=O)c1c(O)c3c(c(O)c1C2=O)C[C@@](O)(C(=O)CO)C[C@@H]3OC1CC(NCC#N)C(O)C(C)O1` (stereo not given in full): the “Change in Tm” value in [1] is 13.9. Moreover, the EC50 is 290 nM in data set [2] and 1200 nM in [6]. In [12], this compound registered an IC50 of 28 nM. Further, the T/C is 184% in [14] and 148% in data set [11]. For the same compound, the values for the Recovery in data set [3], in [4] and in data set [5] were 82%, 86% and 92%, respectively. For the same compound, in [13], the logD was 1.2.

For `COCC(C#N)NC1CC(O[C@H]2C[C@](O)(C(C)=O)Cc3c(O)c4c(c(O)c32)C(=O)c2c(OC)cccc2C4=O)OC(C)C1O` (stereo not given in full), in [1], the “Change in Tm” value is 9.4. In addition, the EC50 in data set [2] and in [6] was 510 nM each time. For the same compound, the logD in data set [13] turned out to be 2.64.

As to `CCOC(=O)CCCNC1CC(O[C@H]2C[C@](O)(C(C)=O)Cc3c(O)c4c(c(O)c32)C(=O)c2c(OC)cccc2C4=O)OC(C)C1O` (stereo not given in full), the “Change in Tm” value in data set [1] is 8.4. Besides, the EC50 turned out to be 370 nM in [2] and 1300 nM in data set [6]. The compound also returned a logD in data set [13] of 2.04.

With `COc1cccc2c1C(=O)c1c(O)c3c(c(O)c1C2=O)C[C@@](O)(C(C)=O)C[C@@H]3OC1CC(NCC(N)=O)C(O)C(C)O1` (stereo not given in full), in [1], the “Change in Tm” value is 3.5. Further, the EC50 in [2] was 1700 nM; in [6], 7500 nM. The same compound showed a log distribution coefficient (logD) in [13] of 1.65.

Turning to `COc1cccc2c1C(=O)c1c(O)c3c(c(O)c1C2=O)C[C@@](O)(C(C)=O)C[C@@H]3OC1CC(NCC(=O)O)C(O)C(C)O1` (stereo not given in full), in data set [1], the “Change in Tm” value is recorded as 2.2. Moreover, the results for the EC50 in data set [2] and in data set [6] were 100000 nM and over 100000 nM, respectively. The same compound had a pH-dependent lipophilicity (logD) in data set [13] of 0.43.

For `COc1cccc2c1C(=O)c1c(O)c3c(c(O)c1C2=O)C[C@@](O)(C(C)=O)C[C@@H]3OC1CC(N(CC#N)CC(=O)[O-])C(O)C(C)O1.[Na+]` (stereo not given in full), in [1], the “Change in Tm” value was 2.2. For the same compound, the figures for the EC50 in data set [2] and in data set [6] were 5300 nM and 14000 nM, respectively. For the same compound, in [13], the logD came out at 0.03.

For the compound `COc1cccc2c1C(=O)c1c(O)c3c(c(O)c1C2=O)C[C@@](O)(C(C)=O)C[C@@H]3O[C@H]1C[C@H](N)[C@H](O)[C@H](C)O1` [DAUNORUBICIN], the “Change in Tm” value in data set [1] was found to be 10.5. Also, the EC50 in [2] came to 330 nM; in data set [6] it was 660 nM.
